{"data": "Assay results pooled from the literature", "cell line": "BEAS-2B", "effect on": "cell growth or viability", "technique": "MTT", "note": "Compare with care: the assays were run in different laboratories."}
{"SMILES": "Cc1cc(C)n(Cn2cnc3ccccc32)n1", "setting": "24 h", "IC50 [µM]": 739}
{"SMILES": "C/C(=N\\C(=S)/N=C(\\C)c1c(O)c2ccccc2oc1=O)c1c(O)c2ccccc2oc1=O", "setting": "48 h", "IC50 [µM]": 9.01}
{"SMILES": "C[C@H]1[C@H](C)CC[C@]2(C(=O)O)CC[C@]3(C)C(=CC[C@@H]4[C@@]5(C)CC[C@H](O)C(C)(C)[C@@H]5CC[C@]43C)[C@H]12", "setting": "24 h", "IC50 [µM]": 16}
{"SMILES": "CC(=O)c1c(O)c2ccccc2oc1=O", "setting": "48 h", "IC50 [µM]": 28.9}
{"SMILES": "Cc1cc(Cn2ccnc2)nn1C", "setting": "24 h", "IC50 [µM]": "> 800"}
{"SMILES": "OC1CCN(c2ccc(/C=N/NC(=S)NCc3ccccc3)cc2)CC1", "setting": "24 h", "IC50 [µM]": 12.6}
{"SMILES": "CCOC(=O)c1cc(C)n(Cn2cnc3ccccc32)n1", "setting": "24 h", "IC50 [µM]": 422}
{"SMILES": "C/C(=N\\NC(=O)/N=C(\\C)c1c(O)c2ccccc2oc1=O)c1c(O)c2ccccc2oc1=O", "setting": "48 h", "IC50 [µM]": 50.3}
{"SMILES": "OC1CCN(c2ccc(/C=N/NC(=S)Nc3cccc(Cl)c3Cl)cc2)CC1", "setting": "24 h", "IC50 [µM]": 16.9}
{"SMILES": "Cc1cc(C)n(Cn2ccnc2)n1", "setting": "24 h", "IC50 [µM]": 339}
{"SMILES": "OC1CCN(c2ccc(/C=N/NC(=S)NCCc3ccccc3)cc2)CC1", "setting": "24 h", "IC50 [µM]": 15}
{"SMILES": "COc1cccc2c1C(=O)c1c(O)c3c(c(O)c1C2=O)C[C@@](O)(C(=O)CO)C[C@@H]3O[C@H]1C[C@H](N)[C@H](O)[C@H](C)O1", "setting": "24 h", "IC50 [µM]": "> 100"}
{"SMILES": "C/C(=N\\C(=O)/N=C(\\C)c1c(O)c2ccccc2oc1=O)c1c(O)c2ccccc2oc1=O", "setting": "48 h", "IC50 [µM]": 21.9}
{"SMILES": "OC1CCN(c2ccc(/C=N/NC(=S)NC3CCCCC3)cc2)CC1", "setting": "24 h", "IC50 [µM]": 14.5}
